Measured values published in ChEMBL document CHEMBL1142796 (Bioorg Med Chem Lett, 2005).

Key:
[1] = molecular target: T1, Neuronal acetylcholine receptor; alpha4/beta2 (Rattus norvegicus, UniProt P09483+P12390); assay: Inhibition of [3H]nicotine binding to alpha4-beta2 nicotinic acetylcholine receptor of rat brain membrane
[2] = molecular target: T2, Neuronal acetylcholine receptor subunit alpha-7 (Rattus norvegicus, UniProt Q05941); assay: Effective concentration against rat alpha-7 nicotinic acetylcholine receptor
T2 sequence (Q05941 whole entry, the tested form may be a part): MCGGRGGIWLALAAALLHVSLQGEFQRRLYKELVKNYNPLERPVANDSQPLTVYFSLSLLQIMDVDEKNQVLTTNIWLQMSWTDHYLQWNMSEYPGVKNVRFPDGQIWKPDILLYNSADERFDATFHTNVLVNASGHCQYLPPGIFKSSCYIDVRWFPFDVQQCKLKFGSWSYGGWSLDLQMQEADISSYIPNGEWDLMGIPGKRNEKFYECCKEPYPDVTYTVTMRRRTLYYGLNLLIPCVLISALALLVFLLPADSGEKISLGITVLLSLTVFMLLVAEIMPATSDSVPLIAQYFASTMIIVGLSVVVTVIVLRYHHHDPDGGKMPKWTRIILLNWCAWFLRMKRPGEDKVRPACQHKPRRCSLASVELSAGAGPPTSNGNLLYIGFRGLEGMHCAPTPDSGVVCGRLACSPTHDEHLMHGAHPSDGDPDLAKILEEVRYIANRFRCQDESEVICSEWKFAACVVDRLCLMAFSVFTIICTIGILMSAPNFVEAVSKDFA
How it was run: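 Rat α7 expressed in Xenopus oocytes, two-electrode voltage clamp at −60 mV, perfused at 2 ml/min. Net-charge responses were normalized to the preceding ACh control and rescaled to the ACh maximum.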

[3] = molecular target: T2, Neuronal acetylcholine receptor subunit alpha-7; assay: Inhibition of [3H]MLA binding to rat alpha7 nicotinic acetylcholine receptor
[4] = molecular target: Neuronal acetylcholine receptor subunit alpha-7 (Rattus norvegicus) (UniProt Q05941); assay: Maximal response against rat alpha-7 nicotinic acetylcholine receptor
Sequence of Neuronal acetylcholine receptor subunit alpha-7 (Rattus norvegicus) (Q05941 whole entry, the tested form may be a part): as above
How it was run: (§1)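 Rat α7 expressed in Xenopus oocytes, two-electrode voltage clamp at −60 mV, perfused at 2 ml/min. Controls were 300 μM ACh applied for 12 s with 181 s washout, given as two controls, then drug, then a control. Net-charge responses were normalized to the preceding ACh control and rescaled to the ACh maximum.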

[5] = molecular target: Neuronal acetylcholine receptor; alpha4/beta2 (Rattus norvegicus) (UniProt P09483+P12390); assay: Maximal response against rat alpha4-beta2 nicotinic acetylcholine receptor; type: protein-complex assay
How it was run: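 Rat α4β2 expressed in Xenopus oocytes, two-electrode voltage clamp at −60 mV, perfused at 4 ml/min. Controls were 10 μM ACh applied for 8 s with 241 s washout, given as two controls, then drug, then a control. Peak current was normalized to the preceding ACh control and rescaled to the ACh maximum.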

[6] = molecular target: Neuronal acetylcholine receptor; alpha3/beta4 (Rattus norvegicus) (UniProt P04757+P12392); assay: Maximal response against rat alpha3-beta4 nicotinic acetylcholine receptor; type: protein-complex assay
How it was run: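 Rat α3β4 expressed in Xenopus oocytes, two-electrode voltage clamp at −60 mV, perfused at 4 ml/min. Controls were 100 μM ACh applied for 8 s with 241 s washout, given as two controls, then drug, then a control. Peak current was normalized to the preceding ACh control and rescaled to the ACh maximum.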

[7] = molecular target: T2, Neuronal acetylcholine receptor subunit alpha-7; assay: Effective concentration against rat alpha7 nicotinic acetylcholine receptor; how it was run: as §1
[8] = molecular target: T2, Neuronal acetylcholine receptor subunit alpha-7; assay: Inhibition of [3H]-MLA binding to alpha-7 nicotinic acetylcholine receptor of rat brain membrane
[9] = molecular target: Neuronal acetylcholine receptor; alpha3/beta4 (Rattus norvegicus, UniProt P04757+P12392); assay: Effective concentration against rat alpha3-beta4 nicotinic acetylcholine receptor; type: protein-complex assay
Sequence of Neuronal acetylcholine receptor; alpha3/beta4 (P04757 whole entry, the tested form may be a part): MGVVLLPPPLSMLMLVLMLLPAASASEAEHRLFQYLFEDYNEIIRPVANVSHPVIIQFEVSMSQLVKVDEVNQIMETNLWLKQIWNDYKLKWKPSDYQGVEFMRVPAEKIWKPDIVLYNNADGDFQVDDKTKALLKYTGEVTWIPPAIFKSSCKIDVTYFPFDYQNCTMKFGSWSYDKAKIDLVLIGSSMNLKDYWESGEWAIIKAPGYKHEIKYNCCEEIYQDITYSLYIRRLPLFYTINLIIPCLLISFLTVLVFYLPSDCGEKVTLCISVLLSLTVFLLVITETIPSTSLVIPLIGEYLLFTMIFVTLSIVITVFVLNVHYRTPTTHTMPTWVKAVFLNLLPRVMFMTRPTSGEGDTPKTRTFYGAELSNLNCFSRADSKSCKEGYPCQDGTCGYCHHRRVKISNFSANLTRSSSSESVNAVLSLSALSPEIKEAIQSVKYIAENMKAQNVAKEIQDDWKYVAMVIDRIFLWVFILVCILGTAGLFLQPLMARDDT
Sequence of Neuronal acetylcholine receptor; alpha3/beta4 (P12392 whole entry, the tested form may be a part): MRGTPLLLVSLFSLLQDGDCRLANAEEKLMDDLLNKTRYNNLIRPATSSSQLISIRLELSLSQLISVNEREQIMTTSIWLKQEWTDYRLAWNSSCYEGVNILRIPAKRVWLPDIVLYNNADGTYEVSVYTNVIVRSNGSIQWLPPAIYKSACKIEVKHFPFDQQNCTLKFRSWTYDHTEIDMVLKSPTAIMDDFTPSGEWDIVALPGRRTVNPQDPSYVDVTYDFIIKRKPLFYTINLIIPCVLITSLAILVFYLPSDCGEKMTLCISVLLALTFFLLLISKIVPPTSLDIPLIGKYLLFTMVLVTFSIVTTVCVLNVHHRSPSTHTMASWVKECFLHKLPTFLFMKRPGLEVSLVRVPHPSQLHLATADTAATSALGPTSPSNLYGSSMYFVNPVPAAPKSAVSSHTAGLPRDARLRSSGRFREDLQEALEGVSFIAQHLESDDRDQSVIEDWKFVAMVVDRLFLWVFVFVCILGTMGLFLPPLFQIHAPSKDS
How it was run: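 Rat α3β4 expressed in Xenopus oocytes, two-electrode voltage clamp at −60 mV, perfused at 4 ml/min. Peak current was normalized to the preceding ACh control and rescaled to the ACh maximum.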

[10] = molecular target: T1, Neuronal acetylcholine receptor; alpha4/beta2; assay: Effective concentration against rat alpha4-beta2 nicotinic acetylcholine receptor; type: protein-complex assay
How it was run: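 Rat α4β2 expressed in Xenopus oocytes, two-electrode voltage clamp at −60 mV, perfused at 4 ml/min. Peak current was normalized to the preceding ACh control and rescaled to the ACh maximum.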

T1 sequence (P09483 whole entry): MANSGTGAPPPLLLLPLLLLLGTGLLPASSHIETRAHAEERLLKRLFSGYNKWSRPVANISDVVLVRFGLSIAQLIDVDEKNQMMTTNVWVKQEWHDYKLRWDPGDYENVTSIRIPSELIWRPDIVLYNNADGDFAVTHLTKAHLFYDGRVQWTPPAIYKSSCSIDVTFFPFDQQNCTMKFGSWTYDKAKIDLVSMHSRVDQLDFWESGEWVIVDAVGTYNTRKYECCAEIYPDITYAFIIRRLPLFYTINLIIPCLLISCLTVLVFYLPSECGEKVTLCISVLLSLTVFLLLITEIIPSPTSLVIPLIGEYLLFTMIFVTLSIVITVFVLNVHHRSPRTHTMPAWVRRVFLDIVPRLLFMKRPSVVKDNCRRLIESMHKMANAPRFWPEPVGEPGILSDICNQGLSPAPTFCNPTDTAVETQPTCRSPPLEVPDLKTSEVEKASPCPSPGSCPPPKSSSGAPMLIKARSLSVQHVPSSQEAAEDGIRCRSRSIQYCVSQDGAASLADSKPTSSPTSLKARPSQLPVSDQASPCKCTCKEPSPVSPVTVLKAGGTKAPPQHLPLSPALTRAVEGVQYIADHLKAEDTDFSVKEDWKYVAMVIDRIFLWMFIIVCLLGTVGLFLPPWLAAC
T1 sequence (P12390 whole entry): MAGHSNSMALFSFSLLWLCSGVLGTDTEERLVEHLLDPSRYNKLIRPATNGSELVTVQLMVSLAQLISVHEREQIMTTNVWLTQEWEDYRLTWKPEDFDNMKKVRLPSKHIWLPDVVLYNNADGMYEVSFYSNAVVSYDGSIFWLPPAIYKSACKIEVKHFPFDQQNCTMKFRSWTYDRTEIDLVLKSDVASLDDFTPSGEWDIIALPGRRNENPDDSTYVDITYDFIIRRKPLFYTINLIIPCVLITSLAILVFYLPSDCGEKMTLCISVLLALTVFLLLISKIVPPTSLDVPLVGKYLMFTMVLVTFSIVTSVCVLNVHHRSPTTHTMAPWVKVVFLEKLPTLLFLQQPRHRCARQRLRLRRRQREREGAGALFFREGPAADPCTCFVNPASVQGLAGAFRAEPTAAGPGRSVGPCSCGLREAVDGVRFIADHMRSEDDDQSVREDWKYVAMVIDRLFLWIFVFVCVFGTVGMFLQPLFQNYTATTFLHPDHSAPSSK

SMILES | Ki [1] | EC50 [2] | Ki [3] | Imax [4] | Imax [5] | Imax [6] | EC50 [7] | Ki [8] | EC50 [9] | EC50 [10]
CN1CC[C@@H]2CCc3cc[n+]([BH2-]C#N)cc3[C@@H]21 | 0.6 µM | 20 µM | 2.4 µM | 0.26 |  |  |  |  |  | 
CN1CCC[C@H]1c1cccnc1 |  |  |  | 0.6 | 0.17 | 0.69 |  |  |  | 
CN1CC[C@@H]2CCc3ccncc3[C@@H]21 | 0.4 µM |  |  | 0.11 |  |  | 44 µM |  |  | 
CN1CCC[C@H]1c1ccc[n+]([BH2-]C#N)c1 | 0.041 µM | 21 µM |  | 0.15 | 0.05 | 0.06 |  | 15.2 µM | 28 µM | 150 µM
CN1CC[C@H]2CCc3ncccc3[C@H]21 | 12.2 µM |  |  |  |  |  |  |  |  | 
